Results as given in ChEMBL document CHEMBL1149042, “Antihypertensive activity of 6-O-galloyl-D-glucose, a phenolic glycoside from Sapium sebiferum” (1994).
Calls of active or inactive are those of the source. The calls are words filed in the database; no cut-off is given here.

Columns and labels:
Rattus norvegicus [1] = test: Antihypertensive activity in SHR rat assessed as changes in tail arterial mean blood pressure at 5 mg/kg, iv; format: functional, Artery
Method in brief: (§1)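 SHR rats (250–280 g) with systemic pressure above 180 mm Hg were used. Compound in Locke-Ringer solution was given as a single iv bolus over 20 sec into a cannulated femoral vein. Pressure was read by indirect tail-cuff with a photoelectric pulse sensor at 28 °C without pre-warming, every 10 min, versus pre-dose control. Controls received vehicle. Activity required a significant fall lasting at least 30 min.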

Rattus norvegicus [2] = test: Antihypertensive activity in iv dosed SHR rat assessed as changes in tail arterial mean blood pressure relative to control; format: functional, organism-based; settings: Artery; method in brief: as §1
Rattus norvegicus [3] = test: Antihypertensive activity in SHR rat assessed as reversible inhibition of pentobarbitol-induced increase in blood pressure at 20 mg/kg after 2 hrs; format: functional, organism-based; design: dose 20 mg/kg; method in brief: as §1
Rattus norvegicus [4] = test: Antihypertensive activity in SHR rat assessed as changes in tail arterial mean blood pressure at 1 mg/kg, iv; format: functional, Artery
Method in brief: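 Conscious SHR (250–280 g) with systemic pressure above 180 mm Hg, given a single bolus in Locke-Ringer solution into the cannulated femoral vein over 20 sec. Tail arterial mean pressure was taken by indirect tail-cuff with a photoelectric pulse sensor at 28 ± 1° without pre-warming, at 10-min intervals. Controls received vehicle.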

Rattus norvegicus [5] = test: Antihypertensive activity in iv dosed SHR rat assessed as reduction in pentobarbitol-induced increase in blood pressure; format: functional, organism-based
Rattus norvegicus [6] = test: Inhibition of noradrenaline release in adrenalectomized anesthetized SHR rat plasma at 10 mg/kg, iv after 20 mins; format: functional
Method in brief: (§2)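 Plasma was sampled 20 min after a single iv bolus in anaesthetized adrenalectomized rats (bilateral, dorsal approach under ether, 24 h recovery) or sham-operated SHR. Blood (2 ml) came from the optic sinus under ether and was spun at 5,000 × g for 10 min at 4°. Plasma (200 μl) received 20 ng DHBA internal standard and was adsorbed onto alumina with 30 min shaking. Vehicle-treated rats were controls, n=8, mean ± S.D.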

Rattus norvegicus [7] = test: Inhibition of noradrenaline release in adrenalectomized anesthetized SHR rat plasma at 1 mg/kg, iv after 20 mins; format: functional; method in brief: as §2
Rattus norvegicus [8] = test: Inhibition of noradrenaline release in adrenalectomized anesthetized SHR rat plasma at 5 mg/kg, iv after 20 mins; format: functional; method in brief: as §2
Rattus norvegicus [9] = test: Vasorelaxation activity in SHR rat assessed as reduction of methoxamine-induced mean arterial blood pressure at 10 mg/kg, iv after 20 mins; format: functional
Rattus norvegicus [10] = test: Antihypertensive activity in adrenalectomized anesthetized SHR rat assessed as reduction of mean blood pressure at 1 mg/kg, iv; format: functional
Method in brief: (§3)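 Anaesthetized SHR given a single iv bolus. For adrenalectomized rats, bilateral adrenalectomy was done by dorsal approach under ether, with 24 h recovery before use. Sham-operated rats served as controls. Mean arterial pressure was recorded against vehicle-treated controls. Values are mean ± S.D. of 8 animals, and significance was tested by Dunnett's t-test.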

Rattus norvegicus [11] = test: Inhibition of noradrenaline release in sham operated anesthetized SHR rat plasma at 5 mg/kg, iv after 20 mins; format: functional; method in brief: as §2
Rattus norvegicus [12] = test: Vasorelaxation activity in anesthetized normotensive rat assessed as reduction of Bay-K 8644-induced mean arterial blood pressure at 15 mg/kg, iv after 20 mins
Rattus norvegicus [13] = test: Antihypertensive activity in sham operated anesthetized SHR rat assessed as reduction of mean blood pressure at 10 mg/kg, iv; format: functional; method in brief: as §3
Rattus norvegicus [14] = test: Antihypertensive activity in sham operated anesthetized SHR rat assessed as reduction of mean blood pressure at 15 mg/kg, iv; format: functional; method in brief: as §3
Rattus norvegicus [15] = test: Inhibition of noradrenaline release in sham operated anesthetized SHR rat plasma at 15 mg/kg, iv after 20 mins; format: functional; method in brief: as §2
Rattus norvegicus [16] = test: Vasorelaxation activity in anesthetized normotensive rat assessed as reduction of Bay-K 8644-induced mean arterial blood pressure at 10 mg/kg, iv after 20 mins
Rattus norvegicus [17] = test: Antihypertensive activity in sham operated anesthetized SHR rat assessed as reduction of mean blood pressure at 5 mg/kg, iv; format: functional; method in brief: as §3
Rattus norvegicus [18] = test: Inhibition of noradrenaline release in adrenalectomized anesthetized SHR rat plasma at 15 mg/kg, iv after 20 mins; format: functional; method in brief: as §2
Rattus norvegicus [19] = test: Inhibition of noradrenaline release in sham operated anesthetized SHR rat plasma at 1 mg/kg, iv after 20 mins; format: functional; method in brief: as §2
Rattus norvegicus [20] = test: Antihypertensive activity in sham operated anesthetized SHR rat assessed as reduction of mean blood pressure at 1 mg/kg, iv; format: functional; method in brief: as §3
Rattus norvegicus [21] = test: Vasorelaxation activity in SHR rat assessed as reduction of Bay-K 8644-induced mean arterial blood pressure at 5 mg/kg, iv after 20 mins; format: functional
Rattus norvegicus [22] = test: Vasorelaxation activity in SHR rat assessed as reduction of methoxamine-induced mean arterial blood pressure at 15 mg/kg, iv after 20 mins; format: functional
Rattus norvegicus [23] = test: Antihypertensive activity in adrenalectomized anesthetized SHR rat assessed as reduction of mean blood pressure at 5 mg/kg, iv; format: functional; method in brief: as §3
Rattus norvegicus [24] = test: Inhibition of noradrenaline release in sham operated anesthetized SHR rat plasma at 10 mg/kg, iv after 20 mins; format: functional; method in brief: as §2
Rattus norvegicus [25] = test: Antihypertensive activity in adrenalectomized anesthetized SHR rat assessed as reduction of mean blood pressure at 10 mg/kg, iv; format: functional; method in brief: as §3
Rattus norvegicus [26] = test: Vasorelaxation activity in SHR rat assessed as reduction of methoxamine-induced mean arterial blood pressure at 5 mg/kg, iv after 20 mins; format: functional
Rattus norvegicus [27] = test: Antihypertensive activity in adrenalectomized anesthetized SHR rat assessed as reduction of mean blood pressure at 15 mg/kg, iv; format: functional; method in brief: as §3
Rattus norvegicus [28] = test: Antihypertensive activity in SHR rat assessed as reduction in pentobarbitol-induced increase in blood pressure at 0.1 mg/kg, iv; format: functional; method in brief: as §1

## O=C(OC[C@H]1O[C@@H](O)[C@H](O)[C@@H](O)[C@@H]1O)c1cc(O)c(O)c(O)c1
Rattus norvegicus [1]
  Activity: 29.6 mmHg
Rattus norvegicus [2]
  Activity: Dose-dependent effect
Rattus norvegicus [3]
  Activity: Active
Rattus norvegicus [4]
  Activity: 17.3 mmHg
Rattus norvegicus [5]
  Activity: Active

## COC(=O)C1=C(C)NC(C)=C(C(=O)OC)C1c1ccccc1[N+](=O)[O-] [NIFEDIPINE]
Rattus norvegicus [6]
  Activity: 1.49 pmol/mL
Rattus norvegicus [7]
  Activity: 2.04 pmol/mL
Rattus norvegicus [8]
  Activity: 1.76 pmol/mL
Rattus norvegicus [9]
  Activity: 29.8 mmHg
Rattus norvegicus [10]
  Activity: 161.1 mmHg
Rattus norvegicus [11]
  Activity: 2.04 pmol/mL
Rattus norvegicus [12]
  Activity: 14.3 mmHg
Rattus norvegicus [13]
  Activity: 140.9 mmHg
Rattus norvegicus [14]
  Activity: 118.7 mmHg
Rattus norvegicus [15]
  Activity: 1.28 pmol/mL
Rattus norvegicus [16]
  Activity: 23.6 mmHg
Rattus norvegicus [17]
  Activity: 151.2 mmHg
Rattus norvegicus [18]
  Activity: 1.12 pmol/mL
Rattus norvegicus [19]
  Activity: 2.37 pmol/mL
Rattus norvegicus [4]
  Activity: 10.8 mmHg
Rattus norvegicus [20]
  Activity: 168.4 mmHg
Rattus norvegicus [21]
  Activity: 34.1 mmHg
Rattus norvegicus [22]
  Activity: 17.1 mmHg
Rattus norvegicus [23]
  Activity: 143.8 mmHg
Rattus norvegicus [24]
  Activity: 1.62 pmol/mL
Rattus norvegicus [25]
  Activity: 132.4 mmHg
Rattus norvegicus [26]
  Activity: 36.3 mmHg
Rattus norvegicus [27]
  Activity: 110.4 mmHg

## COc1cc2nc(N3CCN(C(=O)c4ccco4)CC3)nc(N)c2cc1OC [PRAZOSIN]
Rattus norvegicus [28]
  Activity: 31.4 mmHg
